Source: ChEMBL document CHEMBL1138735, “Identification of 1,5-naphthyridine derivatives as a novel series of potent and selective TGF-beta type I receptor inhibitors” (J Med Chem, 2004)
Each block holds one compound with its values, some of them ahead of it.

Legend:
TGF-beta receptor type-1 [1] = target: T1, TGF-beta receptor type-1 (Homo sapiens, UniProt P36897); assay: Stimulation of Transforming growth factor beta receptor I kinase in HepG2 cells; format: functional, cell-based
T1 sequence (P36897 whole entry): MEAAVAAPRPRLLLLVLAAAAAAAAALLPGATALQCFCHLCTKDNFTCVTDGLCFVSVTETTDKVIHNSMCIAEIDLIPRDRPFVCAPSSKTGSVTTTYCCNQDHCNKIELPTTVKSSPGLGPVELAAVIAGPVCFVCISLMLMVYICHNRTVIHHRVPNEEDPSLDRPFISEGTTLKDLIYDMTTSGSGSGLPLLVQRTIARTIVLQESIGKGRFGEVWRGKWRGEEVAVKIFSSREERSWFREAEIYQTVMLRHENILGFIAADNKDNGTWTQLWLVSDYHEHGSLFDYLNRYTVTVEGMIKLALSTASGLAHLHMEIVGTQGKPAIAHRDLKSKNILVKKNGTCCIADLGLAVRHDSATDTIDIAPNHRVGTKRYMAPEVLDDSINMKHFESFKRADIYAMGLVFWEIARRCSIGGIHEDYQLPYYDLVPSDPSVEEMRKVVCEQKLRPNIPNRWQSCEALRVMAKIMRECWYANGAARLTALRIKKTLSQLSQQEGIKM

TGF-beta receptor type-1 [2] = target: T1, TGF-beta receptor type-1; assay: Binding affinity to Activin A receptor type II-like kinase (ALK5) in fluorescence polarization binding assay; Range is (1.375-9.154)
Outline: (§1)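 Purified recombinant GST-ALK5 (residues 198–503), final 10 nM by active-site titration, in 62.5 mM HEPES pH 7.5, 1 mM DTT, 12.5 mM MgCl2, 1.25 mM CHAPS with 1 nM rhodamine green-labelled ATP-competitive ligand. Test compound added over a concentration series, plate read immediately by fluorescence polarization (ex 485/em 530 nm). Binding pIC50 from concentration–response curves; mean of two or more experiments, 95% confidence limits converted to IC50.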

TGF-beta receptor type-1 [3] = target: T1, TGF-beta receptor type-1; assay: Binding affinity for Activin A receptor type II-like kinase (ALK5) in fluorescence polarization binding assay
Outline: (§2)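 Purified recombinant GST-ALK5 (residues 198–503), final 10 nM by active-site titration, in 62.5 mM HEPES pH 7.5, 1 mM DTT, 12.5 mM MgCl2, 1.25 mM CHAPS with 1 nM rhodamine green-labelled ATP-competitive ligand. Test compound added over a concentration range; plates read immediately for fluorescence polarization (ex 485/em 530 nm). Binding pIC50 from concentration–response curves; means of two or more experiments, mean pIC50 converted to IC50, with 95% confidence limits.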

MAP kinase p38 [4] = target: T2, MAP kinase p38 (Homo sapiens, UniProt O15264+Q15759+Q16539+P53778); assay: Displacement of ATP from Mitogen-activated protein kinase p38 in fluorescence polarization assay; Range is (0.208-1.155)
Outline: (§3)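 p38 MAP kinase binding measured by fluorescence polarization: displacement of a fluorescently labelled ATP-competitive inhibitor by a compound concentration series gives a binding IC50. Runs were duplicated or repeated as three separate experiments; 95% confidence limits on pIC50 were converted to IC50 limits.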

TGF-beta receptor type-1 [5] = target: T1, TGF-beta receptor type-1; assay: Inhibition of recombinant Activin A receptor type II-like kinase (ALK5) expressed in baculovirus/Sf9 cells; format: cell-based
TGF-beta receptor type-1 [6] = target: T1, TGF-beta receptor type-1
MAP kinase p38 [7] = target: T2, MAP kinase p38; assay: Displacement of ATP from p38 MAP kinase by fluorescence polarization assay; format: protein assay; outline: as §3
TGF-beta receptor type-1 [8] = target: T1, TGF-beta receptor type-1; assay: Binding affinity to Activin A receptor type II-like kinase (ALK5) in fluorescence polarization binding assay; Range is (0.029-0.032)
TGF-beta receptor type-1 [9] = target: T1, TGF-beta receptor type-1; remark: listed apart in the source
TGF-beta receptor type-1 [10] = target: T1, TGF-beta receptor type-1; assay: Binding affinity to Activin A receptor type II-like kinase (ALK5) in fluorescence polarization binding assay; Range is (0.038-0.042); outline: as §1
TGF-beta receptor type-1 [11] = target: T1, TGF-beta receptor type-1; assay: Binding affinity to Activin A receptor type II-like kinase (ALK5) in fluorescence polarization binding assay; Range is (0.356-4.455); outline: as §1
TGF-beta receptor type-1 [12] = target: T1, TGF-beta receptor type-1; assay: Binding affinity to Activin A receptor type II-like kinase (ALK5) in fluorescence polarization binding assay; Range is (0.289-3.621); outline: as §2
[13] = target: Mitogen-activated protein kinase kinase kinase 11 (Homo sapiens, UniProt Q16584); assay: Inhibition of MLK3 kinase binding in fluorescence polarization assay
[14] = target: Ribosomal protein S6 kinase alpha-5 (Homo sapiens, UniProt O75582); assay: Inhibition of MSK-1 kinase binding in fluorescence polarization assay
[15] = target: Serine/threonine-protein kinase B-raf (Homo sapiens, UniProt P15056); assay: Inhibition of Protein kinase Raf-B binding in fluorescence polarization assay
[16] = target: Mitogen-activated protein kinase 10 (Homo sapiens, UniProt P53779); assay: Inhibition of c-Jun N-terminal kinase 3-alpha binding in HTRF assay
[17] = target: Mitogen-activated protein kinase 8 (Homo sapiens, UniProt P45983); assay: Inhibition of c-Jun N-terminal kinase 1-alpha 1 binding in fluorescence polarization assay
[18] = target: Proto-oncogene tyrosine-protein kinase LCK (Mus musculus, UniProt P06240); assay: Inhibition of p56 Lck tyrosine kinase binding in HTRF assay
[19] = target: T3, Tyrosine-protein kinase ITK/TSK (Homo sapiens, UniProt Q08881)
T3 sequence (Q08881 whole entry): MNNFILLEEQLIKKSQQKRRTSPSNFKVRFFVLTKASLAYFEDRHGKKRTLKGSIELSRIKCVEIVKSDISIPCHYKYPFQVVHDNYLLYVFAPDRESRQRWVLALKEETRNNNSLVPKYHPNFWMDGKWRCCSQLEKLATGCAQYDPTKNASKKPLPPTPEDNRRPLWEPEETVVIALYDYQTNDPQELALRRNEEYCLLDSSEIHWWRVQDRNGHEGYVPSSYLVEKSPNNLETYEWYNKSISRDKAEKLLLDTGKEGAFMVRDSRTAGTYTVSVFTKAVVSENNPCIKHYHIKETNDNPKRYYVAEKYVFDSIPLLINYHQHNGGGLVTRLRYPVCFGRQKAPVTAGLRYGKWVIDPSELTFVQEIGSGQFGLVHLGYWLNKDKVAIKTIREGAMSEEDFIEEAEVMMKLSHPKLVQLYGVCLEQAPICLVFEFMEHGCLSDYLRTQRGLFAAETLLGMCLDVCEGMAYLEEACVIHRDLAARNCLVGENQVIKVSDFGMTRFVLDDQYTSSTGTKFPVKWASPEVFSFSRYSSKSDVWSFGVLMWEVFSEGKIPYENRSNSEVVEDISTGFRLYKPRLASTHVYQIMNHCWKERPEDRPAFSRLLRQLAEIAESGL

TGF-beta receptor type-1 [20] = target: T1, TGF-beta receptor type-1; assay: Binding affinity to Activin A receptor type II-like kinase (ALK5) in fluorescence polarization binding assay; Range is (5.326-22.574); outline: as §1
MAP kinase p38 [21] = target: T2, MAP kinase p38; assay: Displacement of ATP from Mitogen-activated protein kinase p38 in fluorescence polarization assay; Range is (0.242-0.545); outline: as §3
TGF-beta receptor type-1 [22] = target: T1, TGF-beta receptor type-1; remark: listed apart in the source
TGF-beta receptor type-1 [23] = target: T1, TGF-beta receptor type-1; assay: Binding affinity to Activin A receptor type II-like kinase (ALK5) in fluorescence polarization binding assay; Range is (0.021-0.042); outline: as §1
TGF-beta receptor type-1 [24] = target: T1, TGF-beta receptor type-1; assay: Binding affinity to Activin A receptor type II-like kinase (ALK5) in fluorescence polarization binding assay; Range is (3.221-19.588); outline: as §2
TGF-beta receptor type-1 [25] = target: T1, TGF-beta receptor type-1; assay: Binding affinity to Activin A receptor type II-like kinase (ALK5) in fluorescence polarization binding assay; Range is (0.783-1.764); outline: as §1
TGF-beta receptor type-1 [26] = target: T1, TGF-beta receptor type-1; assay: Binding affinity to Activin A receptor type II-like kinase (ALK5) in fluorescence polarization binding assay; Range is (2.423-6.540); outline: as §2
TGF-beta receptor type-1 [27] = target: T1, TGF-beta receptor type-1; assay: Binding affinity to Activin A receptor type II-like kinase (ALK5) in fluorescence polarization binding assay; Range is (0.864-3.661); outline: as §2

Chain of Proto-oncogene tyrosine-protein kinase LCK (P06240 whole entry): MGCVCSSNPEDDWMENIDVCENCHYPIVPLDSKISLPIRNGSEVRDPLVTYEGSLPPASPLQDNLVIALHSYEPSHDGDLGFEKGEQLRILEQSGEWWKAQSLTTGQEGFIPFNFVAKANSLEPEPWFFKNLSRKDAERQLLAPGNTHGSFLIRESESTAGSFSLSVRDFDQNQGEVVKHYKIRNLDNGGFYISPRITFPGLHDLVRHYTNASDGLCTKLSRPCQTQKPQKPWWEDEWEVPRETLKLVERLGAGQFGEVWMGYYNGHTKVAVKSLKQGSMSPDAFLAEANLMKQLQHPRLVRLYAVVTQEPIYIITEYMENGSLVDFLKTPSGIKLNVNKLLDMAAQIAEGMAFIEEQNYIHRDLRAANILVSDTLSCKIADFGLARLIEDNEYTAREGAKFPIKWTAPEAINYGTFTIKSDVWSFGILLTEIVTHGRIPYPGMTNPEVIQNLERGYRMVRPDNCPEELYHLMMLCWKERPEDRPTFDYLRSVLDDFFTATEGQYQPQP
Chain of Mitogen-activated protein kinase kinase kinase 11 (Q16584 whole entry): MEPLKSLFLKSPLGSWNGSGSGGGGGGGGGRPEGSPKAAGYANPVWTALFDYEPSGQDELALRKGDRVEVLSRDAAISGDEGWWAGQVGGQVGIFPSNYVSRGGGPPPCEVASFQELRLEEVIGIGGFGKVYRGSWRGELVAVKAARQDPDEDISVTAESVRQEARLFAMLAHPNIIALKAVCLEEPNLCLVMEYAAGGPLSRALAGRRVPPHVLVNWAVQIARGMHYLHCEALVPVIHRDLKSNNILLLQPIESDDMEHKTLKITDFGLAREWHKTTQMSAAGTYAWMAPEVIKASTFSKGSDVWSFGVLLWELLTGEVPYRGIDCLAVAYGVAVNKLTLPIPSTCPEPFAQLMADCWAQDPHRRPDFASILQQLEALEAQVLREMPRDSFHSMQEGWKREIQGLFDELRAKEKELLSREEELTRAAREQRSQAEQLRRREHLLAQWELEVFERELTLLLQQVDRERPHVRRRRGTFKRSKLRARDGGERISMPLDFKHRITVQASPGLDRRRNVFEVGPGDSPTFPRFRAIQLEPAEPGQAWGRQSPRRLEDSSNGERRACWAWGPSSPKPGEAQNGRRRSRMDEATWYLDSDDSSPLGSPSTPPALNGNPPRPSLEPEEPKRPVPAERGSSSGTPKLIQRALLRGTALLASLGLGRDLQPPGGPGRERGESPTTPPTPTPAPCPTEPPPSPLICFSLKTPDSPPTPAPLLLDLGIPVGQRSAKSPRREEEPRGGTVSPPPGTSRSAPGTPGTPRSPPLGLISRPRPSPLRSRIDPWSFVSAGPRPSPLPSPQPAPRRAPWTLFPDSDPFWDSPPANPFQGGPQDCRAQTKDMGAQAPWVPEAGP
Chain of Serine/threonine-protein kinase B-raf (P15056 whole entry): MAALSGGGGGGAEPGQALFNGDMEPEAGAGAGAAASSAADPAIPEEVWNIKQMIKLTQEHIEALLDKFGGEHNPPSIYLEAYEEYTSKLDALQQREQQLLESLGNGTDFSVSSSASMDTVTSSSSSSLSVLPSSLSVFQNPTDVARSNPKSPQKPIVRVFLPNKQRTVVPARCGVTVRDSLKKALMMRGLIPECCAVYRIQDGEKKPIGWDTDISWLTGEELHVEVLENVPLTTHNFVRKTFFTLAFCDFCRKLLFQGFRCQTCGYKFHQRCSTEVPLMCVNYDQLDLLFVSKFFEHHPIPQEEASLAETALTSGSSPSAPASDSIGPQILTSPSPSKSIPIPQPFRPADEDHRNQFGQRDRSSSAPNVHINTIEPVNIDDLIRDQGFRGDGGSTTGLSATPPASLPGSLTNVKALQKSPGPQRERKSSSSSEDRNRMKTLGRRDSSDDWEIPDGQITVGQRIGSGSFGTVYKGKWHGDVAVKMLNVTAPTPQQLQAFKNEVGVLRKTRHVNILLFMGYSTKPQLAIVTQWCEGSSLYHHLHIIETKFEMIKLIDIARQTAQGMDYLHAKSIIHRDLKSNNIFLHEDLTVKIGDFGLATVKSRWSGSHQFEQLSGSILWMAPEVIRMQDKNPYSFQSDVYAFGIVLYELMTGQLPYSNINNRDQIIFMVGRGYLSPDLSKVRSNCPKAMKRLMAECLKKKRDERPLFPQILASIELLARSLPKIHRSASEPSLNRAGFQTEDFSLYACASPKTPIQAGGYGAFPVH
Chain of Mitogen-activated protein kinase 8 (P45983 whole entry): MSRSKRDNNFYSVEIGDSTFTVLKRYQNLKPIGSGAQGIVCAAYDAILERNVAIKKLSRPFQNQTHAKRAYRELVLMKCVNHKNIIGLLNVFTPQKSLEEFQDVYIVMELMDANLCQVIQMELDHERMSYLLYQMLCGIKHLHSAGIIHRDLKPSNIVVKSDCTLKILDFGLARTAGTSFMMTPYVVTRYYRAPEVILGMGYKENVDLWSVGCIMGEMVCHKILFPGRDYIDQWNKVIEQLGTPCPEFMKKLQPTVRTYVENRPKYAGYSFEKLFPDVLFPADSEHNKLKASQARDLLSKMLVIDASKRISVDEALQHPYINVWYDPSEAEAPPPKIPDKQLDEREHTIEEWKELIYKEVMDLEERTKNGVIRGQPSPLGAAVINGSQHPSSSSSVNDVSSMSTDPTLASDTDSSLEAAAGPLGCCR
Chain of Ribosomal protein S6 kinase alpha-5 (O75582 whole entry): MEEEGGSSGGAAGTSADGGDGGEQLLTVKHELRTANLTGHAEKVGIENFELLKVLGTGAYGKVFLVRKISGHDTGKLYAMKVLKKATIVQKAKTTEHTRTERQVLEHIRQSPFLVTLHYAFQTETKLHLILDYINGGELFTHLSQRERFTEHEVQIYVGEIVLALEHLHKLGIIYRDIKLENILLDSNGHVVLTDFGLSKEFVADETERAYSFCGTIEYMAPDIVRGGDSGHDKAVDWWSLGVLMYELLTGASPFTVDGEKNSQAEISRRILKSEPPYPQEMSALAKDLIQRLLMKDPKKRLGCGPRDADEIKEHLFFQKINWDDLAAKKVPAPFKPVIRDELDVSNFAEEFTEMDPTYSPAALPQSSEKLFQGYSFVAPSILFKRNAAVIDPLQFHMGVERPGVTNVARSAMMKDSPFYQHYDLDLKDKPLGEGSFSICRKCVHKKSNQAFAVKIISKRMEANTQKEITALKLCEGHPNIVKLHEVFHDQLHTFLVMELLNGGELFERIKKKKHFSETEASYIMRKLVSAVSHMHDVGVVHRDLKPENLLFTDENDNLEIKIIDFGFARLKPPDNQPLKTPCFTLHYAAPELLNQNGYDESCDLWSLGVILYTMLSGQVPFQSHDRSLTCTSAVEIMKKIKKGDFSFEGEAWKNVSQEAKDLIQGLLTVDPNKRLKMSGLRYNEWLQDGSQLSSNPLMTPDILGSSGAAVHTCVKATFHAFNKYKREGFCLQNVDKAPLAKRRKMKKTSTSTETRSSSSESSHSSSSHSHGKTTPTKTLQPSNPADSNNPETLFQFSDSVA
Chain of Mitogen-activated protein kinase 10 (P53779 whole entry): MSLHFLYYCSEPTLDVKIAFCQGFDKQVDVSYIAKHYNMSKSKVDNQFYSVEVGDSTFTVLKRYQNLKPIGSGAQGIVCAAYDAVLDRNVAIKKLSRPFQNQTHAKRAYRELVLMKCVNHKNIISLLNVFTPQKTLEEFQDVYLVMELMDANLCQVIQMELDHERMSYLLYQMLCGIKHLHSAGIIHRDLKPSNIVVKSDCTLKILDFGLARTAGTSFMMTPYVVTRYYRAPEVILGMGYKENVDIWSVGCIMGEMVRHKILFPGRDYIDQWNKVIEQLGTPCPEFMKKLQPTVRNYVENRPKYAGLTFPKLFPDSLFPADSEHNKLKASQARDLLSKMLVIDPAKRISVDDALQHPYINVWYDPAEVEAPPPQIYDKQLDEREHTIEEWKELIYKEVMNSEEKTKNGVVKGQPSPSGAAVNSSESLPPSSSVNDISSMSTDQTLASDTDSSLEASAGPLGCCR

Compound: Nc1nc(-c2ccc(F)cc2)c(-c2ccc3ncccc3n2)s1 [GW785804X]
IC50 (MAP kinase p38 [4]): 0.49 µM
IC50 (TGF-beta receptor type-1 [1]): 0.03 µM
IC50 (TGF-beta receptor type-1 [5]): 0.01 µM
IC50 (TGF-beta receptor type-1 [6]): 0.04 µM

Compound: c1ccc(-c2n[nH]cc2-c2ccc3ncccc3n2)nc1
IC50 (TGF-beta receptor type-1 [1]): 0.05 µM
IC50 (MAP kinase p38 [7]): > 16 µM
IC50 (TGF-beta receptor type-1 [5]): 0.019 µM
IC50 (TGF-beta receptor type-1 [8]): 0.03 µM

Compound: Cc1cccc(-c2nc(N)sc2-c2ccc3ncccc3n2)n1
IC50 (MAP kinase p38 [7]): > 16 µM

Compound: Cc1ccc2nccc(-c3sc(N)nc3-c3ccccn3)c2n1
IC50 (TGF-beta receptor type-1 [1]): 0.26 µM
IC50 (TGF-beta receptor type-1 [9]): 0.38 µM

Compound: Nc1nc(-c2ccccn2)c(-c2ccc3ncccc3n2)s1 [GW693481X]
IC50 (TGF-beta receptor type-1 [1]): 0.12 µM
IC50 (MAP kinase p38 [7]): > 16 µM
IC50 (TGF-beta receptor type-1 [5]): 0.02 µM
IC50 (TGF-beta receptor type-1 [10]): 0.04 µM

Compound: Cc1cccc(-c2n[nH]cc2-c2ccc3ncccc3n2)n1 [GW786460X]
IC50 [13]: > 16 µM
IC50 [14]: > 16 µM
IC50 [15]: > 16 µM
IC50 [16]: > 16 µM
IC50 [17]: > 16 µM
IC50 [18]: > 16 µM
IC50 [19]: > 16 µM

Compound: Nc1nc(-c2cccc(Cl)c2)c(-c2ccc3ncccc3n2)s1 [GW780159X]
IC50 (MAP kinase p38 [21]): 0.36 µM
IC50 (TGF-beta receptor type-1 [1]): 0.01 µM
IC50 (TGF-beta receptor type-1 [5]): 0.01 µM
IC50 (TGF-beta receptor type-1 [22]): 0.02 µM

Compound: Cc1ccnc2ccc(-c3sc(N)nc3-c3ccccn3)nc12
IC50 (TGF-beta receptor type-1 [1]): 0.22 µM
IC50 (TGF-beta receptor type-1 [23]): 0.03 µM

Compound: CCOc1ccc2nc(-c3sc(N)nc3-c3ccccn3)ccc2n1
IC50 (TGF-beta receptor type-1 [3]): > 10 µM
IC50 (TGF-beta receptor type-1 [1]): > 10 µM

More lines, now with the values ahead:

IC50 (TGF-beta receptor type-1 [1]): > 10 µM
IC50 (TGF-beta receptor type-1 [2]): 3.54 µM
Compound: Nc1nc(-c2ccccn2)c(-c2ccc3ccccc3n2)s1

IC50 (TGF-beta receptor type-1 [3]): > 10 µM
IC50 (TGF-beta receptor type-1 [1]): > 10 µM
Compound: COc1ccccc1-c1nc(N)sc1-c1ccnc2ccccc12

IC50 (TGF-beta receptor type-1 [1]): 6.67 µM
IC50 (TGF-beta receptor type-1 [11]): 1.25 µM
Compound: Nc1nc(-c2ccccc2F)c(-c2ccnc3ccccc23)s1

IC50 (TGF-beta receptor type-1 [1]): > 10 µM
IC50 (TGF-beta receptor type-1 [12]): 1.02 µM
Compound: Nc1nc(-c2cc(Cl)ccn2)c(-c2ccnc3ccccc23)s1

IC50 (TGF-beta receptor type-1 [1]): > 10 µM
IC50 (TGF-beta receptor type-1 [20]): 11 µM
Compound: Nc1nc(-c2ccccn2)c(-c2cccc3ccccc23)s1

IC50 (TGF-beta receptor type-1 [3]): > 10 µM
IC50 (TGF-beta receptor type-1 [1]): > 10 µM
Compound: Cc1ccc(-c2nc(N)sc2-c2ccnc3ccccc23)nc1

IC50 (TGF-beta receptor type-1 [1]): > 10 µM
IC50 (TGF-beta receptor type-1 [24]): 7.94 µM
Compound: Nc1nc(-c2ccccn2)c(-c2ccnc3ncccc23)s1

IC50 (TGF-beta receptor type-1 [1]): 6.58 µM
IC50 (TGF-beta receptor type-1 [25]): 1.17 µM
Compound: Nc1nc(-c2nccs2)c(-c2ccnc3ccccc23)s1

IC50 (TGF-beta receptor type-1 [1]): > 10 µM
IC50 (TGF-beta receptor type-1 [26]): 3.98 µM
Compound: Nc1nc(-c2cccnc2)c(-c2ccnc3ccccc23)s1

IC50 (TGF-beta receptor type-1 [1]): > 10 µM
IC50 (TGF-beta receptor type-1 [27]): 1.77 µM
Compound: Nc1nc(-c2ccc(Cl)cn2)c(-c2ccnc3ccccc23)s1
